Kd data for 39 variants are collected here from the RNAGym collection of RNA variant scans (doi:10.1038/nmeth.2970).

First the molecules themselves.
B1: NELF-E aptamer (parent)
chain: CCCAACGACUGCCGAGCGAGAUUACGCUUGAGCGCCCCACUGAGGAUGCCCACGGGCGAUUGGGGCACGG

By Kd is commonly meant the free concentration of one partner at which half of the binding sites on the other are occupied at equilibrium, for simple one-to-one binding.

The series covers variants of B1. The experiment in a line: HiTS-RAP. As to conditions: with NELF-E (Drosophila). The procedure, abridged:
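Aptamer DNA templates carrying a T7 promoter and ter site were sequenced on an Illumina GAIIx flowcell, then transcribed in situ by T7 RNA polymerase and halted by GST-Tus (30 minutes, 37°C). Clusters were imaged after 30-minute room-temperature equilibration with NELF-E-mOrange at 0.064 to 1000 nM in HEPES binding buffer, and only the first binding curve was used. Intensities were normalised to sequencing intensity and averaged per sequence. Kd came from weighted Hill fits, keeping fits with variance below 1,000,000.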
Regarding CCCAACGACUGCCGAGCGAGUUUACGCUUGAGCGCCCCACUGAGGAUGCCCACGGGCGAUUGGGGCGCGG, the Kd worked out at 5.54 nM.
The same measure for CCCAACGACUGCCGAGCGAGAGUACGCUUGAGCGCCCCACUGUGGAUGCCCACGGGCGAUUGGGGCACGG: 56.4 nM.
For CCCAACGACUGCCGAGCGAGAGUACGCUUGAGCGCCCCACUGGGGAUGCCCACGGGCGAUUGGGGCACGG the value was 22.8 nM; for CCCAACGACUGCCGAGCGAGAGUACGCUUGAGCGCCCCUCUGAGGAUGCCCACGGGCGAUUGGGGCACGG, 29.7 nM.
The same measure for CCCAACGACUGCCGAGCGAGAGUACGCUUGAGCGCCCCGCUGAGGAUGCCCACGGGCGAUUGGGGCACGG: 8.32 nM.
For the variant CCCAACGACUGCCGAGCGAGAGUACGCUUGAGCGCCCCACUGAGGGUGCCCACGGGCGAUUGGGGCACGG, the equilibrium dissociation constant (Kd) is 35.8 nM.
The same measure for CCCAACGACUGCCGAGCGAGAGUACGCUUGAGCGCCCCACUGAGGUUGCCCACGGGCGAUUGGGGCACGG: 33 nM; for CCCAACGACUGCCGAGCGAGACUGCGCUUGAGCGCCCCACUGAGGAUGCCCACGGGCGAUUGGGGCACGG: 6.97 nM; for CCCAACGACUGCCGAGCGAGGUUACGCCUGAGCGCCCCACUGAGGAUGCCCACGGGCGAUUGGGGCACGG: 6.03 nM.
The same measure for CCCAACGACUGCCGAGCGAGGUGACGCUUGAGCGCCCCACUGAGGAUGCCCACGGGCGAUUGGGGCACGG: 6.71 nM; for CCCAACGACUGCCGAGCGAGUUUACGCUUGAGCGCCCCACUGAGGAUGCCCACGGGCGAUUGGGGCACGG: 5.14 nM.
The same measure for CCCAACGACUGCCGAGCGAGACGACGCUUGAGCGCCCCACUGAGGAUGCCCACGGGCGAUUGGGGCACGG: 5 nM; for CCCAACGACUGCCGAGCGAGAAUACGCUUGAGCGCCCCACUGAGGAUGCCCACGGGCGAUUGGGGCACGG: 5.46 nM; for CCCAACGACUGCCGAGCGAGAGUACGCUUGAGCGCCCCACUGAGGAUGCCCACGGGCGAUUGGGGCACGG: 4.92 nM.
For CCCAACGACUGCCGAGCGAGACUACGCUUGAGCGCCCCACUGAGGAUGCCCACGGGCGAUUGGGGCACGG, the Kd is 4.53 nM.
The same measure for CCCAACGACUGCCGAGCGAGAGUACGCUUGUGCGCCCCACUGAGGAUGCCCACGGGCGAUUGGGGCACGG: 5.65 nM; for CCCAACGACUGCCGAGCGAGAGUACGCUUGGGCGCCCCACUGAGGAUGCCCACGGGCGAUUGGGGCACGG: 6.63 nM; for CCCAACGACUGCCGAGCGAGACUACGCUUGAGCGCCCCACGGAGGAUGCCCACGGGCGAUUGGGGCACGG: 5.5 nM.
For CCCAACGACUGCCGAGCGAGGGUACGCUUGAGCGCCCCACUGAGGAUGCCCACGGGCGAUUGGGGCACGG the value was 5.72 nM; for CCCAACGACUGCCGAGCGAGAGUACGCUUGAGCGCCCCACUGAGGAUGCCCACGGGCGGUUGGGGCACGG, 76.4 nM; for CCCAACGACUGCCGAGCGAGAGUACGCUUGAGCGCCCCACUGAGGAUGCCCACGGGCGUUUGGGGCACGG, 97.1 nM.
For CCCAACGACUGCCGAGCGAGUUUAGGCUUGAGCGCCCCACUGAGGAUGCCCACGGGCGAUUGGGGCACGG the value was 6.57 nM.
Turning to CCCAACGACUGCCGAGCGAGUGUACGCUUGAGCGCCCCACUGAGGAUGCCCACGGGCGAUUGGGGCACGG, the Kd was 5.31 nM.
The same measure for CCCAACGACUGCCGAGCGAGAAUGCGCUUGAGCGCCCCACUGAGGAUGCCCACGGGCGAUUGGGGCACGG: 7.66 nM; for CCCAACGACUGCCGAGCGAGUUUACGCUGGAGCGCCCCACUGAGGAUGCCCACGGGCGAUUGGGGCACGG: 5.33 nM.
For the variant CCCAACGACUGCCGAGCGAGACUACGCUGGAGCGCCCCACUGAGGAUGCCCACGGGCGAUUGGGGCACGG, the equilibrium dissociation constant (Kd) was found to be 5.29 nM.
The same measure for CCCAACGACUGCCGAGCGAGACUACGCUUGAGCGCCCCACUGAGGAUGCCCACGGGUGAUUGGGGCACGG: 2.92 nM; for CCCAACGACUGCCGAGCGAGUUUGCGCUUGAGCGCCCCACUGAGGAUGCCCACGGGCGAUUGGGGCACGG: 5 nM; for CCCAACGACUGCCGAGCGAGACUACGCUUGAGCGCCCCACUGAGGAAGCCCACGGGCGAUUGGGGCACGG: 10.5 nM.
The same measure for CCCAACGACUGCCGAGCGAGUUGACGCUUGAGCGCCCCACUGAGGAUGCCCACGGGCGAUUGGGGCACGG: 6.73 nM; for CCCAACGACUGCCGAGCGAGGUUACGCUUGAGCGCCCCACGGAGGAUGCCCACGGGCGAUUGGGGCACGG: 6.21 nM.
Consider CCCAACGACUGCCGAGCGAGUUUACGCUUGAGCGCCCCACGGAGGAUGCCCACGGGCGAUUGGGGCACGG, for which the Kd worked out at 5.38 nM.
For CCCAACGACUGCCGAGCGAGGUUACGCUGGAGCGCCCCACUGAGGAUGCCCACGGGCGAUUGGGGCACGG, the Kd amounted to 5.79 nM.
The same measure for CCCAACGACUGCCGAGCGAGAAGACGCUUGAGCGCCCCACUGAGGAUGCCCACGGGCGAUUGGGGCACGG: 5.34 nM.
For CCCAACGACUGCCGAGCGAGAGUACGCUUGAGCGCCCCACUGAGGAUGCCCGCGGGCGAUUGGGGCACGG the value was 4.99 nM; for CCCAACGACUGCCGAGCGAGAGUACGCUUGAGCGCCCCACUGAGGAUGCCCUCGGGCGAUUGGGGCACGG, 17.5 nM.
For CCCAACGACUGCCGAGCGAGAGUACGCUUGAGCGCCCCACUGAGGAUGCCCCCGGGCGAUUGGGGCACGG the value was 6.52 nM; for CCCAACGACUGCCGAGCGAGAGUGCGCUUGAGCGCCCCACUGAGGAUGCCCACGGGCGAUUGGGGCACGG, 5.62 nM; for CCCAACGACUGCCGAGCGAGAGUUCGCUUGAGCGCCCCACUGAGGAUGCCCACGGGCGAUUGGGGCACGG, 7.45 nM.
